Results from ChEMBL document CHEMBL1123045, “Synthesis of high specific activity [75Br]- and [77Br]bromperidol and tissue distribution studies in the rat” (J Med Chem, 1985).

Tests used:
Rattus norvegicus [1] = test: Distribution in rat fat 30 min after intravenous administration, injected dose/gm; assay type: ADME, organism-based, Adipose tissue; details: in vivo, 0.5 h
Outline: (§1)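 [77Br]Bromperidol at high specific activity (50-100 µCi in 0.1 mL 0.9% NaCl, pH 3) given into the femoral vein of 300-320-g female Sprague-Dawley rats under light ether anesthesia. At each time point, groups of five were decapitated after cardiac-puncture blood sampling. Organs were dissected, blotted, weighed and gamma-counted against an injectate standard. Values are % injected dose/g, mean ± SD, n=5.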

Rattus norvegicus [2] = test: Distribution in brain of rat, 30 min after intravenous administered, injected dose/gm; assay type: ADME, organism-based; details: in vivo, 0.5 h; outline: as §1
Rattus norvegicus [3] = test: Distribution in rat skin 2 hr after intravenous administration, injected dose/gm; assay type: ADME, organism-based; details: in vivo
Outline: (§2)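 Female Sprague-Dawley rats (300-320 g) under light ether anesthesia received a single injection of [77Br]-labeled tracer (50-100 µCi in 0.1 mL 0.9% NaCl, pH 3) into the femoral vein. Groups of five were decapitated at set times after a cardiac-puncture blood sample. Organs were dissected, blotted and weighed, and counted in a NaI(Tl) well γ-counter. Values are %ID/g against an injectate standard, mean ± SD (n=5).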

Rattus norvegicus [4] = test: Distribution in rat skin 30 min after intravenous administration, injected dose/gm; assay type: ADME, organism-based; details: in vivo, 0.5 h; outline: as §2
Rattus norvegicus [5] = test: Distribution in rat kidney, 8 hr after intravenous administration, injected dose/gm; assay type: ADME, organism-based; details: in vivo; outline: as §1
Rattus norvegicus [6] = test: Distribution in rat kidney, 5 min after intravenous administration, injected dose/gm; assay type: ADME, organism-based; details: in vivo; outline: as §1
Rattus norvegicus [7] = test: Distribution in brain of rat, 1 hr after intravenous administered, injected dose/gm; assay type: ADME, organism-based; details: in vivo; outline: as §1
Rattus norvegicus [8] = test: Distribution in rat skin 5 min after intravenous administration, injected dose/gm; assay type: ADME, organism-based; details: in vivo; outline: as §2
Rattus norvegicus [9] = test: Distribution in rat heart 1 hr after intravenous administration, injected dose/gm; assay type: ADME, organism-based; details: in vivo; outline: as §1
Rattus norvegicus [10] = test: Distribution in brain of rat, 4 hr after intravenous administered, injected dose/gm; assay type: ADME, organism-based; details: in vivo; outline: as §1
Rattus norvegicus [11] = test: Distribution in rat pancreas 5 min after intravenous administration, injected dose/gm; assay type: ADME, organism-based; details: in vivo; outline: as §2
Rattus norvegicus [12] = test: Distribution in rat uterus 8 hr after intravenous administration, injected dose/gm; assay type: ADME, organism-based; details: in vivo; outline: as §2
Rattus norvegicus [13] = test: Distribution in rat heart 5 min after intravenous administration, injected dose/gm; assay type: ADME, organism-based; details: in vivo; outline: as §1
Rattus norvegicus [14] = test: Distribution in rat intestine 4 hr after intravenous administration, injected dose/gm; assay type: ADME, organism-based; details: in vivo; outline: as §1
Rattus norvegicus [15] = test: Distribution in rat muscle 2 hr after intravenous administration, injected dose/gm; assay type: ADME, organism-based, Muscle tissue; details: in vivo; outline: as §2
Rattus norvegicus [16] = test: Distribution in rat skin 1 hr after intravenous administration, injected dose/gm; assay type: ADME, organism-based; details: in vivo; outline: as §2
Rattus norvegicus [17] = test: Distribution in rat spleen 2 hr after intravenous administration, injected dose/gm; assay type: ADME, organism-based; details: in vivo; outline: as §2
Rattus norvegicus [18] = test: Distribution in rat intestine 30 min after intravenous administration, injected dose/gm; assay type: ADME, organism-based; details: in vivo, 0.5 h; outline: as §1
Rattus norvegicus [19] = test: Distribution in rat uterus 5 min after intravenous administration, injected dose/gm; assay type: ADME, organism-based; details: in vivo; outline: as §2
Rattus norvegicus [20] = test: Distribution in rat fat 2 hr after intravenous administration, injected dose/gm; assay type: ADME, organism-based, Adipose tissue; details: in vivo; outline: as §1
Rattus norvegicus [21] = test: Distribution in rat fat 4 hr after intravenous administration, injected dose/gm; assay type: ADME, organism-based, Adipose tissue; details: in vivo; outline: as §1
Rattus norvegicus [22] = test: Distribution in rat lungs 6 hr after intravenous administration, injected dose/gm; assay type: ADME, organism-based, Lung; details: in vivo; outline: as §2
Rattus norvegicus [23] = test: Distribution in rat heart 2 hr after intravenous administration, injected dose/gm; assay type: ADME, organism-based; details: in vivo; outline: as §1
Rattus norvegicus [24] = test: Distribution in rat intestine 6 hr after intravenous administration, injected dose/gm; assay type: ADME, organism-based; details: in vivo; outline: as §1
Rattus norvegicus [25] = test: Distribution in rat uterus 6 hr after intravenous administration, injected dose/gm; assay type: ADME, organism-based; details: in vivo; outline: as §2
Rattus norvegicus [26] = test: Distribution in rat liver 5 min after intravenous administration, injected dose/gm; assay type: ADME, organism-based; details: in vivo; outline: as §2
Rattus norvegicus [27] = test: Distribution in rat fat 5 min after intravenous administration, injected dose/gm; assay type: ADME, organism-based, Adipose tissue; details: in vivo; outline: as §1
Rattus norvegicus [28] = test: Distribution in rat muscle 30 min after intravenous administration, injected dose/gm; assay type: ADME, organism-based, Muscle tissue; details: in vivo, 0.5 h; outline: as §2
Rattus norvegicus [29] = test: Distribution in rat intestine 8 hr after intravenous administration, injected dose/gm; assay type: ADME, organism-based; details: in vivo; outline: as §1
Rattus norvegicus [30] = test: Distribution in rat uterus 2 hr after intravenous administration, injected dose/gm; assay type: ADME, organism-based; details: in vivo; outline: as §2
Rattus norvegicus [31] = test: Distribution in rat heart 15 min after intravenous administration, injected dose/gm; assay type: ADME, organism-based; details: in vivo, 0.25 h; outline: as §1
Rattus norvegicus [32] = test: Distribution in blood of rat, 30 min after intravenous administration, injected dose/gm; assay type: ADME, organism-based; details: in vivo, 0.5 h; outline: as §1
Rattus norvegicus [33] = test: Distribution in rat uterus 30 min after intravenous administration, injected dose/gm; assay type: ADME, organism-based; details: in vivo, 0.5 h; outline: as §2
Rattus norvegicus [34] = test: Distribution in rat pancreas 6 hr after intravenous administration, injected dose/gm; assay type: ADME, organism-based; details: in vivo; outline: as §2
Rattus norvegicus [35] = test: Distribution in rat kidney, 4 hr after intravenous administration, injected dose/gm; assay type: ADME, organism-based; details: in vivo; outline: as §1
Rattus norvegicus [36] = test: Distribution in blood of rat 5 min after intravenous administration, injected dose/gm; assay type: ADME, organism-based; details: in vivo; outline: as §1
Rattus norvegicus [37] = test: Distribution in rat pancreas 4 hr after intravenous administration, injected dose/gm; assay type: ADME, organism-based; details: in vivo; outline: as §2
Rattus norvegicus [38] = test: Distribution in rat lungs 30 min after intravenous administration, injected dose/gm; assay type: ADME, organism-based, Lung; details: in vivo, 0.5 h; outline: as §2
Rattus norvegicus [39] = test: Distribution in rat kidney, 30 min after intravenous administration, injected dose/gm; assay type: ADME, organism-based; details: in vivo, 0.5 h; outline: as §1
Rattus norvegicus [40] = test: Distribution in rat lungs 4 hr after intravenous administration, injected dose/gm; assay type: ADME, organism-based, Lung; details: in vivo; outline: as §2
Rattus norvegicus [41] = test: Distribution in brain of rat, 8 hr after intravenous administered, injected dose/gm; assay type: ADME, organism-based; details: in vivo; outline: as §1
Rattus norvegicus [42] = test: Distribution in rat heart 4 hr after intravenous administration, injected dose/gm; assay type: ADME, organism-based; details: in vivo; outline: as §1
Rattus norvegicus [43] = test: Distribution in rat fat 6 hr after intravenous administration, injected dose/gm; assay type: ADME, organism-based, Adipose tissue; details: in vivo; outline: as §1
Rattus norvegicus [44] = test: Distribution in rat spleen 5 min after intravenous administration, injected dose/gm; assay type: ADME, organism-based; details: in vivo; outline: as §2
Rattus norvegicus [45] = test: Distribution in rat skin 4 hr after intravenous administration, injected dose/gm; assay type: ADME, organism-based; details: in vivo; outline: as §2
Rattus norvegicus [46] = test: Distribution in rat pancreas 2 hr after intravenous administration, injected dose/gm; assay type: ADME, organism-based; details: in vivo; outline: as §2
Rattus norvegicus [47] = test: Distribution in rat spleen 30 min after intravenous administration, injected dose/gm; assay type: ADME, organism-based; details: in vivo, 0.5 h; outline: as §2
Rattus norvegicus [48] = test: Distribution in rat liver 1 hr after intravenous administration, injected dose/gm; assay type: ADME, organism-based; details: in vivo; outline: as §1
Rattus norvegicus [49] = test: Distribution in rat skin 15 min after intravenous administration, injected dose/gm; assay type: ADME, organism-based; details: in vivo, 0.25 h; outline: as §2
Rattus norvegicus [50] = test: Distribution in rat fat 1 hr after intravenous administration, injected dose/gm; assay type: ADME, organism-based, Adipose tissue; details: in vivo; outline: as §1

Distribution (Rattus norvegicus [1]): 0.2%
Distribution (Rattus norvegicus [2]): 2.82%
Distribution (Rattus norvegicus [3]): 0.17%
Distribution (Rattus norvegicus [4]): 0.2%
Distribution (Rattus norvegicus [5]): 1.77%
Distribution (Rattus norvegicus [6]): 4.96%
Distribution (Rattus norvegicus [7]): 2.48%
Distribution (Rattus norvegicus [8]): 0.15%
Distribution (Rattus norvegicus [9]): 0.55%
Distribution (Rattus norvegicus [10]): 1.61%
Distribution (Rattus norvegicus [11]): 3.16%
Distribution (Rattus norvegicus [12]): 1.15%
Distribution (Rattus norvegicus [13]): 2.29%
Distribution (Rattus norvegicus [14]): 0.76%
Distribution (Rattus norvegicus [15]): 0.15%
Distribution (Rattus norvegicus [16]): 0.2%
Distribution (Rattus norvegicus [17]): 2.69%
Distribution (Rattus norvegicus [18]): 0.83%
Distribution (Rattus norvegicus [19]): 1.91%
Distribution (Rattus norvegicus [20]): 0.18%
Distribution (Rattus norvegicus [21]): 0.15%
Distribution (Rattus norvegicus [22]): 1.24%
Distribution (Rattus norvegicus [23]): 0.46%
Distribution (Rattus norvegicus [24]): 0.98%
Distribution (Rattus norvegicus [25]): 1.2%
Distribution (Rattus norvegicus [26]): 1.03%
Distribution (Rattus norvegicus [27]): 0.05%
Distribution (Rattus norvegicus [28]): 0.23%
Distribution (Rattus norvegicus [29]): 0.85%
Distribution (Rattus norvegicus [30]): 1.07%
Distribution (Rattus norvegicus [31]): 1.37%
Distribution (Rattus norvegicus [32]): 0.08%
Distribution (Rattus norvegicus [33]): 3%
Distribution (Rattus norvegicus [34]): 2.83%
Distribution (Rattus norvegicus [35]): 1.95%
Distribution (Rattus norvegicus [36]): 0.12%
Distribution (Rattus norvegicus [37]): 3.51%
Distribution (Rattus norvegicus [38]): 5.8%
Distribution (Rattus norvegicus [39]): 5.01%
Distribution (Rattus norvegicus [40]): 1.59%
Distribution (Rattus norvegicus [41]): 1.29%
Distribution (Rattus norvegicus [42]): 0.36%
Distribution (Rattus norvegicus [43]): 0.19%
Distribution (Rattus norvegicus [44]): 3.02%
Distribution (Rattus norvegicus [45]): 0.14%
Distribution (Rattus norvegicus [46]): 3.76%
Distribution (Rattus norvegicus [47]): 4.43%
Distribution (Rattus norvegicus [48]): 2.99%
Distribution (Rattus norvegicus [49]): 0.19%
Distribution (Rattus norvegicus [50]): 0.22%
SMILES: O=C(CCCN1CCC(O)(c2ccc(Br)cc2)CC1)c1ccc(F)cc1 [BROMPERIDOL]
